Results as given in ChEMBL document CHEMBL1132993, “Novel benzofuran and benzothiophene biphenyls as inhibitors of protein tyrosine phosphatase 1B with antihyperglycemic properties” (J Med Chem, 2000).
Each block holds one compound with its values, some of them ahead of it.

Columns and labels:
[1] = target: T1, Tyrosine-protein phosphatase non-receptor type 1 (Homo sapiens, UniProt P18031); assay: in vitro inhibitory activity against recombinant human Protein Tyrosine Phosphatase 1b
T1 sequence (P18031 whole entry): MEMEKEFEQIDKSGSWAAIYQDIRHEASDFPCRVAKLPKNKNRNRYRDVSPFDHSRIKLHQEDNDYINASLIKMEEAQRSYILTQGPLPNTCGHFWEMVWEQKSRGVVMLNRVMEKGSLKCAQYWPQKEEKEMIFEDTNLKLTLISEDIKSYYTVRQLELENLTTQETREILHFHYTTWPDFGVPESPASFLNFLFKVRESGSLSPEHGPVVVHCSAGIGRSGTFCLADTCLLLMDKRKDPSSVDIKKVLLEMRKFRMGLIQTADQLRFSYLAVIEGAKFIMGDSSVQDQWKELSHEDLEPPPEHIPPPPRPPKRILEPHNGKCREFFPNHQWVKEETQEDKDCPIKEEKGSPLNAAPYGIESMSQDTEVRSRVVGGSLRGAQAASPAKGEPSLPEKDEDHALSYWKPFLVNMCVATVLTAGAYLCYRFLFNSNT
Outline: (§1)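 Recombinant human PTP1B, diluted in pH 7.4 Tris-HCl/EDTA/β-mercaptoethanol buffer, preincubated 10 min at 37 °C with compound in HEPES pH 7.4. Substrate was the insulin receptor 1142-1153 dodecapeptide phosphorylated at Y1146/1150/1151, 50 µM final. Reaction ran 30 min at 37 °C. Released phosphate was read by malachite green-ammonium molybdate at 650 nm, in quadruplicate. IC50 came from four-parameter logistic regression.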

[2] = target: T1, Tyrosine-protein phosphatase non-receptor type 1; assay: In vitro inhibitory activity against human recombinant protein tyrosine phosphatase 1b (PTP1B)
Outline: as §1, with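 “7.4.” for “7.4. Substrate was the insulin receptor 1142-1153 dodecapeptide phosphorylated at Y1146/1150/1151, 50 µM final.”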

Mus musculus [3] = assay: Percentage decrease in plasma glucose in the ob/ob mouse model at 100 mg/kg/day administered per orally; type: functional; details: route oral
Outline: (§2)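 Genetically obese C57 B1/6J ob/ob diabetic mice, four to six per group, dosed orally once daily for 4 days. Plasma glucose is expressed as percent change relative to the vehicle-treated group, with p < 0.05 versus vehicle. Changes that are not significant are generally less than -15%. Ciglitazone served as the reference standard.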

[4] = target: T2, Tyrosine-protein phosphatase non-receptor type 1 (Homo sapiens) (UniProt P18031); details: 0.25 uM
T2 sequence (whole entry): T1 sequence (P18031 whole entry)

[5] = target: T2, Tyrosine-protein phosphatase non-receptor type 1 (Homo sapiens); details: 0.1 uM
Mus musculus [6] = assay: percentage decrease in plasma glucose in the ob/ob mouse model at 25 mg/kg/day administered per orally; type: functional; details: route oral; outline: as §2
[7] = target: Dual specificity protein phosphatase 3 (Homo sapiens, UniProt P51452); assay: in vitro inhibitory activity against Dual specificity protein phosphatase 3
Sequence of Dual specificity protein phosphatase 3 (P51452 whole entry): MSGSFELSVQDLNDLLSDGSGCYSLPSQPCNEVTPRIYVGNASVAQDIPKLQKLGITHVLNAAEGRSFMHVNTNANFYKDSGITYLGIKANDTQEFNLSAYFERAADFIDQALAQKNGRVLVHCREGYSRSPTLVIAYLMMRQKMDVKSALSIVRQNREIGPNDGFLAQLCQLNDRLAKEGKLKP

[8] = in vitro inhibitory activity against PTP-a
[9] = target: Receptor-type tyrosine-protein phosphatase F (Homo sapiens, UniProt P10586); assay: in vitro inhibitory activity against LAR
Sequence of Receptor-type tyrosine-protein phosphatase F (P10586 whole entry): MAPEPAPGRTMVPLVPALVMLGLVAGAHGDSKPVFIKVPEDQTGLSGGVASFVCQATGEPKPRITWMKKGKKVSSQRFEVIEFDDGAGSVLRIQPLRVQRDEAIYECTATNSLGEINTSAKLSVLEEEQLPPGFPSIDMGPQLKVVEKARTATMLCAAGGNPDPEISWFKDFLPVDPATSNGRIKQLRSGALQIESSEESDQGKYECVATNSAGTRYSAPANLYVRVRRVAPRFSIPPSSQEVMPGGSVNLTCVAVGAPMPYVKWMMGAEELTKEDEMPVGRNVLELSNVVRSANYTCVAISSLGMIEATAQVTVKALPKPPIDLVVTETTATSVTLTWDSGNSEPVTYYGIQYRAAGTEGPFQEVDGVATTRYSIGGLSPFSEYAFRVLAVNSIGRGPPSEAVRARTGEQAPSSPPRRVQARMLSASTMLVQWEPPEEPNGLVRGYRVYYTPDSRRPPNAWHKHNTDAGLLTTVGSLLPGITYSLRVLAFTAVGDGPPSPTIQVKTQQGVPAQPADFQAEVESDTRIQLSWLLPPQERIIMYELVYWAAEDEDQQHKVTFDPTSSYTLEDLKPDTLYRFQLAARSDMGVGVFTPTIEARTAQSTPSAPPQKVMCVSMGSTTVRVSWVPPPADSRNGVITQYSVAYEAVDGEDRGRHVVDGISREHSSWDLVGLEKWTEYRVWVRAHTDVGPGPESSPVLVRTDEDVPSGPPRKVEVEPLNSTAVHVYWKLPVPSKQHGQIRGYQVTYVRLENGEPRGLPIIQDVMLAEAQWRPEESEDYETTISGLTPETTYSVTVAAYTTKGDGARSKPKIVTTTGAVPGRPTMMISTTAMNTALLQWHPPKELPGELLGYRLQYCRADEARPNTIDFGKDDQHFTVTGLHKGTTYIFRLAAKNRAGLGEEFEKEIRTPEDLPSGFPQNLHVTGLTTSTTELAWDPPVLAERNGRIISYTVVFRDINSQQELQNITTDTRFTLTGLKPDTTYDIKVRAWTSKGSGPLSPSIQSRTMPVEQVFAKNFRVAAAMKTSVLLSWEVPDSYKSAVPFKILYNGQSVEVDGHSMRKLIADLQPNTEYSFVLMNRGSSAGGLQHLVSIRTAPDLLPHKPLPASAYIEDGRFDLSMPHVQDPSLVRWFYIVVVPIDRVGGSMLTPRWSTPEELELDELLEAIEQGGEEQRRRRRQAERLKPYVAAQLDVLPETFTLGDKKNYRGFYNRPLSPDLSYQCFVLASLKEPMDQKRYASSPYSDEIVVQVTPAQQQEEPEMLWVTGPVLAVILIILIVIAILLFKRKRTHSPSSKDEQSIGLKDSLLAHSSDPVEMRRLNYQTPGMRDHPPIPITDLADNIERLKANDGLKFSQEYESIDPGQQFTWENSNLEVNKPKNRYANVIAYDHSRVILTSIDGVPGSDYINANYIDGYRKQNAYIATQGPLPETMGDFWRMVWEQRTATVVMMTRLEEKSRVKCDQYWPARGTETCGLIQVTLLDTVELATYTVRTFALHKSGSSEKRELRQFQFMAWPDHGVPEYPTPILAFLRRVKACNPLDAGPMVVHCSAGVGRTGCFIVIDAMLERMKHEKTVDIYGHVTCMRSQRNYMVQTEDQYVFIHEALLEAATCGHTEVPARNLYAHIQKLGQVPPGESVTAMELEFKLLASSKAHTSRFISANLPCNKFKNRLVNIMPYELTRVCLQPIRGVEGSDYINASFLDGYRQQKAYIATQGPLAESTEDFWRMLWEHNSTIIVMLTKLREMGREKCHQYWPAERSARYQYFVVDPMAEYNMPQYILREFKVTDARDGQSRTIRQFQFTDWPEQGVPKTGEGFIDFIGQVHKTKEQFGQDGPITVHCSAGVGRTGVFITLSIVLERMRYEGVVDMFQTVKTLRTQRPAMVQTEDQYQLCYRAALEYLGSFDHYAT

[10] = in vitro inhibitory activity against He-PTP
Mus musculus [11] = assay: percentage decrease in plasma glucose in the ob/ob mouse model at 100 mg/kg/day administered per orally; type: functional; details: route oral; outline: as §2

IC50 [1]: 0.46 µM
SMILES: O=C(O)/C=C\C(=O)Nc1cc(-c2ccc(-c3c(Cc4ccccc4)oc4ccccc34)cc2)ccc1O

IC50 [1]: 0.92 µM
SMILES: O=C(O)CCC(=O)Nc1cc(-c2ccc(-c3c(Cc4ccccc4)oc4ccccc34)cc2)ccc1O

SMILES: Cc1oc(-c2ccc(C(F)(F)F)cc2)nc1-c1ccc(-c2ccc(OCC(=O)O)cc2)cc1
IC50 [2]: 0.8 µM | Decrease (Mus musculus [3]): 40%

Average inhibition [4]: -38
SMILES: O=C(O)[C@H](Cc1ccccc1)Oc1ccc(-c2ccc(-c3c(Cc4ccc(F)cc4)oc4ccccc34)cc2)cc1

Average inhibition [5]: -59
SMILES: CCCc1cc(-c2ccc(-c3c(Cc4ccccc4)oc4ccccc34)cc2)ccc1O[C@@H](Cc1ccccc1)C(=O)O

SMILES: O=C(O)[C@H](Cc1ccccc1)Oc1ccc(-c2ccc(-c3c(Cc4ccccc4)oc4ccccc34)cc2)cc1
Decrease (Mus musculus [6]): 27% | IC50 [7]: 15.9 µM | IC50 [8]: 33.7 µM | IC50 [9]: 3.25 µM | IC50 [10]: 7.1 µM | Decrease (Mus musculus [11]): 40%
